Series [1] relates to Staphylococcus aureus. The experiment in a line: Antibacterial activity against methicillin-resistant Staphylococcus aureus isolate M10 after 16 to 20 hrs by broth microdilution method. The format is functional. Put shortly: (§1)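 CLSI broth microdilution in cation-adjusted Mueller-Hinton broth. A 4-6 h culture was diluted to about 10⁶ CFU/mL and mixed 1:1 with twofold compound dilutions (256–0.5 µg/mL before mixing) prepared from aqueous stocks. Plates were incubated at 37 °C for 16-20 h. Each concentration was tested in duplicate, and the experiment was repeated at least twice.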

For series [2], the system named is Staphylococcus aureus. Description: Antibacterial activity against methicillin-resistant Staphylococcus aureus isolate M7 after 16 to 20 hrs by broth microdilution method. The format is functional. In outline:
as §1
A general note: In broth dilution the organism is exposed to a series of concentrations in liquid medium.

Series [3] has as its system Escherichia coli. The experiment in a line: Induction of inner membrane permeabilization in Escherichia coli ATCC 25922 at 20 ug/ml measured every 2 mins for 12 mins by propidium iodide staining based fluorescence assay. The series is classed as functional, organism-based. Put shortly:
(§2)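 Mid-log cells (~10^8 CFU/mL) pre-incubated with propidium iodide (10 µM, 50 µL), 30 min for S. aureus and 40 min for E. coli. Fluorescence (ex 535/em 617 nm) read for 8 min, then compound added to 20 µg/mL final and monitored every 2 min for 12 min. Water-treated control.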

For series [4], the system named is Staphylococcus aureus. Description: Antibacterial activity against methicillin-resistant Staphylococcus aureus isolate M3 after 16 to 20 hrs by broth microdilution method. The series is classed as functional. In outline:
as §1

For series [5], the system named is Staphylococcus aureus. Description: Antibacterial activity against methicillin-resistant Staphylococcus aureus isolate M8 after 16 to 20 hrs by broth microdilution method. The format is functional. In outline: as §1
The nature of series [6]: Hemolytic activity in sheep RBC after 1 hr. The series is classed as ADME, cell-based, Ovis aries, Erythrocyte. The following applies: sheep red blood cells (erythrocytes). In outline:
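Sheep RBCs suspended at 5% in PBS; 150 µL added to 50 µL compound dilutions (5120 to 10 µg/mL series). Incubated 1 h at 37 °C, then centrifuged; supernatant absorbance read at 540 nm. Lysis (%) = (A−A0)/(Atotal−A0)×100, with untreated 5% RBC as A0 and 0.1% Triton X-100 as total.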

Series [7] has as its system Staphylococcus aureus. The experiment in a line: Antibacterial activity against methicillin-resistant Staphylococcus aureus isolate M1 after 16 to 20 hrs by broth microdilution method. The series is classed as functional. In outline: as §1
In series [8] the test system is Staphylococcus aureus. Description: Antibacterial activity against methicillin-resistant Staphylococcus aureus isolate M4 after 16 to 20 hrs by broth microdilution method. The format is functional. In outline: as §1
Series [9] has as its system Staphylococcus aureus. The experiment in a line: Antibacterial activity against methicillin-resistant Staphylococcus aureus isolate M2 after 16 to 20 hrs by broth microdilution method. The format is functional. In outline: as §1
Series [10] deals with Enterococcus faecalis. Description: Antibacterial activity against Enterococcus faecalis after 16 to 20 hrs by broth microdilution method. The series is classed as functional. In outline: (§3)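 Broth microdilution per CLSI in cation-adjusted Mueller-Hinton broth; 4-6 h cultures (~10⁸ CFU/mL) diluted to ~10⁶ CFU/mL and mixed 1:1 with twofold dilutions of water-dissolved compound (256 to 0.5 µg/mL). Incubated 16-20 h at 37 °C; MIC read visually. Each concentration run in duplicate, whole experiment repeated at least twice. MRSA, KPC and NDM-1 strains were clinical isolates.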

For series [11], the system named is Escherichia coli. Description: Antibacterial activity against Escherichia coli ATCC 25922 after 16 to 20 hrs by broth microdilution method. The series is classed as functional. In outline:
as §3

Series [12] deals with Staphylococcus aureus. The experiment in a line: Antibacterial activity against methicillin-resistant Staphylococcus aureus after 16 to 20 hrs by broth microdilution method. The format is functional. In outline:
as §1

For series [13], the system named is Staphylococcus aureus. Description: Antibacterial activity against methicillin-resistant Staphylococcus aureus isolate M5 after 16 to 20 hrs by broth microdilution method. The series is classed as functional. Put shortly:
as §1

Series [14] has as its system Escherichia coli. The experiment in a line: Induction of cytoplasmic membrane depolarization in Escherichia coli ATCC 25922 at 20 ug/ml measured every 2 mins for 12 mins by diSC35 staining based fluorescence assay. The format is functional, organism-based. Put shortly:
(§4)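 Mid-log cells (4–6 h) pelleted, washed and resuspended (~10^8 CFU/mL) in PBS for S. aureus, or in 5 mM HEPES, 5 mM glucose and 100 mM KCl (1:1:1) for E. coli. Preloaded with diSC35 (10 µM, 50 µL), 30 min for S. aureus and 40 min plus EDTA (200 µM, 50 µL) for E. coli. Baseline read 8 min (ex 622/em 670 nm), then compound added to 20 µg/mL final and read every 2 min for 12 min. Water control.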

Series [15] has as its system Staphylococcus aureus. The experiment in a line: Antibacterial activity against methicillin-resistant Staphylococcus aureus isolate M6 after 16 to 20 hrs by broth microdilution method. The format is functional. In outline:
as §1

The subject of series [16] is Staphylococcus aureus. The experiment in a line: Induction of cytoplasmic membrane depolarization in Staphylococcus aureus ATCC 29213 at 20 ug/ml measured every 2 mins for 12 mins by diSC35 staining based fluorescence assay. The series is classed as functional, organism-based. In outline: as §4
For series [17], the system named is Staphylococcus aureus. Description: Antibacterial activity against Staphylococcus aureus ATCC 29213 after 16 to 20 hrs by broth microdilution method. The format is functional. Put shortly:
as §1

Series [18] deals with Escherichia coli. The experiment in a line: Induction of outer membrane permeabilization in Escherichia coli ATCC 25922 at 20 ug/ml measured every 2 mins for 12 mins by NPN staining based fluorescence assay. The format is functional, organism-based. Put shortly: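 Mid-log E. coli (~10^8 CFU/mL) in black plates pre-incubated about 40 min with NPN (10 µM, 50 µL). Baseline read 8 min (ex 350/em 420 nm), then compound added to 20 µg/mL final and fluorescence followed every 2 min for 12 min. Water-treated control.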

Series [19] relates to Staphylococcus aureus. The experiment in a line: Antibacterial activity against methicillin-resistant Staphylococcus aureus isolate M9 after 16 to 20 hrs by broth microdilution method. The format is functional. In outline: as §1
For series [20], the system named is Staphylococcus aureus. The experiment in a line: Induction of inner membrane permeabilization in Staphylococcus aureus ATCC 29213 at 20 ug/ml measured every 2 mins for 12 mins by propidium iodide staining based fluorescence assay. The series is classed as functional, organism-based. In outline: as §2
The subject of series [21] is Salmonella enterica. Description: Antibacterial activity against Salmonella enterica after 16 to 20 hrs by broth microdilution method. The series is classed as functional. In outline:
as §3

The source of these data is ChEMBL document CHEMBL4130549, “Synthesis and bioactivities study of new antibacterial peptide mimics: The dialkyl cationic amphiphiles” (Eur J Med Chem, 2018).

The structures appear in SMILES notation. The source made the active and inactive calls. Some results are limits rather than exact numbers.

For `CCCCCCCCN(CCCCCCCC)C(=O)[C@@H](N)CC(C)C.Cl`, the MIC in series [1] was 4 µg/mL; in [2] it was 4 µg/mL; in [4] it was 2 µg/mL; in series [5], 4 µg/mL; in [7] it was 4 µg/mL; in [8], 2 µg/mL. Also, the MIC in series [9] turned out to be 2 µg/mL; in series [10] it was 2 µg/mL; in series [11] it was 64 µg/mL; in [12], 4 µg/mL; in series [13], 4 µg/mL; in [15] it was 4 µg/mL. The results for the MIC in series [17], in series [19] and in series [21] were 2 µg/mL, 4 µg/mL and > 128 µg/mL, respectively. Moreover, the outcome in series [3], in [14], in [16], in series [18] and in series [20] was Active. Also, the HC50 at 1 h in series [6] was > 1000 µg/mL.

In the case of `C[C@@H](O)[C@H]1C(=O)N2C(C(=O)O)=C(S[C@@H]3CN[C@H](C(=O)N(C)C)C3)[C@H](C)[C@H]12` [MEROPENEM], the MIC in series [11] was < 0.125 µg/mL.

Consider `CCCCCCCCN(CCCCCCCC)C(=O)[C@@H](N)[C@@H](C)CC.Cl`, for which the MIC in [1], in series [2], in series [4], in [5], in series [7] and in [8] was 4 µg/mL each time. The MIC in [9] was 4 µg/mL; in series [10] it was 4 µg/mL; in series [11] it was > 128 µg/mL; in series [12], 4 µg/mL; in [13] it was 4 µg/mL; in series [15], 4 µg/mL. Also, the MIC in series [17] was 4 µg/mL; in series [19], 4 µg/mL; in series [21] it was > 128 µg/mL. The result in series [3], in series [14], in series [16], in [18] and in series [20] was Active. The HC50 at 1 h in series [6] was found to be 293 µg/mL.

`CCCCCCN(CCCCCC)C(=O)[C@@H](N)CCCCN.Cl.Cl`: the outcome in series [3], in series [14], in series [16], in [18] and in series [20] was Active. Further, the HC50 at 1 h in series [6] was 496 µg/mL. Further, the MIC in series [10], in [11], in series [17] and in series [21] was 64 µg/mL each time.

Regarding `CCCCCCCCN(CCCCCCCC)C(=O)[C@@H](N)Cc1ccccc1.Cl`, the MIC in series [1] came to 32 µg/mL; in series [2], 16 µg/mL; in series [4], 16 µg/mL; in series [5] it was 32 µg/mL; in series [7] it was 32 µg/mL; in series [8] it was 16 µg/mL. The minimum inhibitory concentration (MIC) in series [9] is 16 µg/mL; in series [10] it was 128 µg/mL; in series [11] it was > 128 µg/mL; in series [12] it was 32 µg/mL; in [13], 32 µg/mL; in series [15] it was 32 µg/mL. Also, the MIC was 8 µg/mL in [17], 32 µg/mL in [19] and > 128 µg/mL in series [21]. Besides, the outcome in series [3], in [14], in [16], in series [18] and in series [20] was Active. Besides, in series [6], the HC50 at 1 h was > 1000 µg/mL.

On to `CCCCCCCCCCN(CCCCCCCCCC)C(=O)[C@H](N)CO.Cl`, for which the MIC in series [1], in [2], in [4], in series [5], in series [7] and in series [8] was 32 µg/mL throughout. The MIC in [9] was 32 µg/mL; in [10], 32 µg/mL; in series [11] it was > 128 µg/mL; in [12], 32 µg/mL; in [13] it was 32 µg/mL; in series [15], 32 µg/mL. In addition, the values for the MIC in [17], in series [19] and in [21] were 16 µg/mL, 32 µg/mL and > 128 µg/mL, respectively. The result in [3], in [14], in series [16], in series [18] and in [20] was Active. Moreover, the HC50 at 1 h in series [6] was > 1000 µg/mL.

For `CCN(CC)C(=O)[C@@H](N)CCCCN.Cl.Cl`, the result in [3], in series [14], in series [16], in [18] and in series [20] was Active. Also, the HC50 at 1 h in [6] is > 1000 µg/mL. Further, the MIC in series [10], in [11], in series [17] and in [21] was > 128 µg/mL in each case.

As to `CCCCN(CCCC)C(=O)[C@@H](N)CCCCN.Cl.Cl`, the result in series [3], in [14], in series [16], in series [18] and in series [20] was Active. Also, the HC50 at 1 h in series [6] worked out at 743 µg/mL. The MIC in [10] is 128 µg/mL; in [11], > 128 µg/mL; in series [17] it was > 128 µg/mL; in series [21], 128 µg/mL.

Consider `CCCCCCCCCCN(CCCCCCCCCC)C(=O)[C@@H](N)CO.Cl`, for which the MIC in series [1] stood at 16 µg/mL; in [2], 8 µg/mL; in series [4], 4 µg/mL; in [5], 16 µg/mL; in [7] it was 16 µg/mL; in series [8], 4 µg/mL. Moreover, the MIC in series [9] is 4 µg/mL; in series [10] it was 8 µg/mL; in series [11], > 128 µg/mL; in series [12], 16 µg/mL; in [13], 16 µg/mL; in series [15], 8 µg/mL. Further, the MIC was 8 µg/mL in series [17], 16 µg/mL in series [19] and > 128 µg/mL in series [21]. Also, the result in [3], in series [14], in [16], in series [18] and in series [20] was Active. Also, in series [6], the HC50 at 1 h is > 1000 µg/mL.

Turning to `CCCCCN(CCCCC)C(=O)[C@@H](N)CCCCN.Cl.Cl`, the outcome in series [3], in [14], in [16], in series [18] and in series [20] was Active. Besides, in series [6], the HC50 at 1 h turned out to be 576 µg/mL. In addition, the MIC in [10], in series [11], in [17] and in series [21] was 128 µg/mL each time.

As a reminder, the MIC is the smallest concentration in the dilution series that meets the test's criterion for growth inhibition. Lower therefore signals greater potency. Usually HC50 stands for the concentration that lyses half of the red blood cells.
